Measurements as given in article PMC7196279 (Biomedicine & pharmacotherapy = Biomedecine & …, 2020).
Where two headings read alike, the source gives them in different places. Bridges are numbered along the chain shown (N, C = ends). Where no end group is shown, it is not given here.

What was measured:
[1] = test system: sarco/endoplasmic reticulum calcium ATPase (SERCA); type: cell-based; conditions: all four lines, thapsigargin pretreatment 1 μM final concentration
Summary of the method: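 Fluo-3 AM-loaded cells (60 min, 37 °C) were washed four times and treated with thapsigargin (1 μM final) for 5 min. The Ca2+ mobilization assay was then run with agonist concentration series, with untreated controls in parallel on the same plates. The Fluo-3 read was FMAX − F0. N = 3 experiments, five replicates per dose.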

[2] = test system: sarco/endoplasmic reticulum calcium ATPase (SERCA); type: cell-based; conditions: all four OT receptor cell lines, thapsigargin pretreatment
Summary of the method: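 Cells were incubated with FMP Blue in Locke's buffer at 37 °C for 40 min. Thapsigargin was added, followed by 5 min more incubation. The membrane potential assay was then run with agonist concentration series. Fluorescence was read at ex 530/em 565 nm every 2 s for 200 s after a 60 s baseline. Response was FMIN − F0.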

[3] = test system: Ca^2+-activated K^+ channels; type: cell-based, Chinese hamster; conditions: tOT receptor CHO cells; for inhibition of AVP induced hyperpolarization / inhibition of Leu^8-OT induced hyperpolarization / inhibition of Pro^8-OT induced hyperpolarization: inhibitor pretreatment
Summary of the method: (§1)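 Receptor-expressing CHO-K1 cells were loaded with FMP Blue in Locke's buffer (pH 7.4) at 37 °C for 35 min. Paxilline, TRAM-34 and/or apamin were then added, followed by 10 min more incubation. Baseline was read for 60 s, then log concentrations of agonist were added and ex 530/em 565 nm was read every 2 s for 200 s. NS-1619 or SKA-31 stimulation followed paxilline (30 μM) or TRAM-34 pretreatment respectively. Response was FMIN − F0. N = 3 experiments, 10 replicates per dose.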

[4] = test system: Ca^2+-activated K^+ channels; conditions: mOT receptor CHO cells, cited from earlier work
[5] = test system: Ca^2+-activated K^+ channels; type: cell-based, Chinese hamster; conditions: mOT receptor CHO cells, inhibitor pretreatment
[6] = test system: Ca^2+-activated K^+ channels; type: cell-based, Chinese hamster; conditions: qOT receptor CHO cells; for inhibition of AVP induced hyperpolarization / inhibition of Leu^8-OT induced hyperpolarization / inhibition of Pro^8-OT induced hyperpolarization: inhibitor pretreatment
Summary of the method: as §1

[7] = test system: Ca^2+-activated K^+ channels; type: cell-based, Chinese hamster; conditions: hOT receptor CHO cells, inhibitor pretreatment
[8] = test system: Ca^2+-activated K^+ channels; conditions: hOT receptor CHO cells, cited from earlier work
[9] = target: T1, macaque oxytocin receptor (qOTR) (Macaca mulatta, UniProt P56494); test: Ca2+ mobilization assay; type: cell-based
T1 sequence (P56494 1-389): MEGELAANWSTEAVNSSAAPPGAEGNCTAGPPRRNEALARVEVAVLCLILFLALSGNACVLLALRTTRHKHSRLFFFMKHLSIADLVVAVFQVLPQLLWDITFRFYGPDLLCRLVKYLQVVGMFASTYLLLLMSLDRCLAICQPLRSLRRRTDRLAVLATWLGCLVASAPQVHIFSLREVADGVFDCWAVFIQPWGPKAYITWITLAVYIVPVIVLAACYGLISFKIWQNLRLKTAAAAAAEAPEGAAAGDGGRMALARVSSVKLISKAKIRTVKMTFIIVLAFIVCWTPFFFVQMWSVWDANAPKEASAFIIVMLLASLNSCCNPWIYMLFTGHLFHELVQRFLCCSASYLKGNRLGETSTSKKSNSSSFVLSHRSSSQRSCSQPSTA

Gi/o = type: cell-based; conditions: PTX 150 ng/ml
[10] = target: Human Kappa-opioid (κO) receptor (Homo sapiens, UniProt P41145); test: Membrane potential assay in κOR-CHO cells; type: cell-based; conditions: κOR-CHO cells pretreated with pertussis toxin
Sequence of Human Kappa-opioid (κO) receptor (P41145 whole entry): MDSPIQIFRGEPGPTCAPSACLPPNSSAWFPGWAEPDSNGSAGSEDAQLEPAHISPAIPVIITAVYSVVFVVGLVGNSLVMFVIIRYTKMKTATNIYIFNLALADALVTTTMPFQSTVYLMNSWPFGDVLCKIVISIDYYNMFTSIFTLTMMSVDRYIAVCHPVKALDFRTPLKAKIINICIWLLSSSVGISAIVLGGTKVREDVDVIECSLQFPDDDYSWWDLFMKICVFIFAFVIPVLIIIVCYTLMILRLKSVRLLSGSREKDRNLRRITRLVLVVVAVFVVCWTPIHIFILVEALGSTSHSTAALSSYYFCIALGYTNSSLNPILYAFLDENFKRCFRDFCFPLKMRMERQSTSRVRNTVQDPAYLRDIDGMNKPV

Compound: C/C=C(/C)C(=O)O[C@H]1C(C)=C2[C@H]([C@@H]1OC(=O)CCCCCCC)[C@@](C)(OC(C)=O)C[C@H](OC(=O)CCC)[C@@]1(O)[C@H]2OC(=O)[C@@]1(C)O [thapsigargin]
- effect on AVP and OT-analog evoked increases in Ca2+ [1]: blocked
- effect on hyperpolarization produced by AVP, Leu^8-OT, and Pro^8-OT [2]: eliminated

Compound: CC(C)(O)[C@H]1O[C@H]2CC[C@@]3(C)[C@@](O)(CC[C@H]4Cc5c([nH]c6ccccc56)[C@@]43C)C2=CC1=O [paxilline]
- block of NS-1619 evoked hyperpolarization ([3]; 30 μM paxilline): 80%
- inhibition of AVP induced hyperpolarization [3]: 13%
- inhibition of Leu^8-OT induced hyperpolarization [3]: 38%
- inhibition of Pro^8-OT induced hyperpolarization [3]: 39%
- effect on BKCa activator NS-1619 response [4]: inhibited
- inhibition of AVP induced hyperpolarization [5]: 20%
- block of NS-1619 evoked hyperpolarization ([6]; 30 μM paxilline): 72%
- inhibition of AVP induced hyperpolarization [6]: 20%
- inhibition of Leu^8-OT induced hyperpolarization [6]: 46%
- inhibition of Pro^8-OT induced hyperpolarization [6]: 35%
- inhibition of AVP induced hyperpolarization [7]: 52%
- effect on BKCa activator NS-1619 response [8]: inhibited

Compound: apamin: selective inhibitor of SKCa channels (CNCKAPETALCARRCQQH-NH2; disulfide 1-11, 3-15; UniProt P01500 28-45, looked up)
- inhibition of AVP induced hyperpolarization [3]: did not significantly affect
- inhibition of Leu^8-OT induced hyperpolarization [3]: ≤ 15%
- inhibition of Pro^8-OT induced hyperpolarization [3]: ≤ 15%
- inhibition of AVP induced hyperpolarization ([3]; listed as Apamin): ≤ 15%
- contribution to (inhibition of) Leu^8-OT induced membrane hyperpolarization ([4]; apamin pretreatment): ≤ 15%
- contribution to (inhibition of) Pro^8-OT induced membrane hyperpolarization ([4]; apamin pretreatment): ≤ 15%
- inhibition of AVP induced hyperpolarization [5]: did not significantly affect
- inhibition of AVP induced hyperpolarization ([5]; listed as Apamin): ≤ 15%
- inhibition of AVP induced hyperpolarization [6]: did not significantly affect
- inhibition of Leu^8-OT induced hyperpolarization [6]: ≤ 15%
- inhibition of Pro^8-OT induced hyperpolarization [6]: ≤ 15%
- inhibition of AVP induced hyperpolarization ([6]; listed as Apamin): ≤ 15%
- inhibition of AVP induced hyperpolarization [7]: did not significantly affect
- inhibition of AVP induced hyperpolarization ([7]; listed as Apamin): ≤ 15%
- contribution to (inhibition of) Leu^8-OT induced membrane hyperpolarization ([8]; apamin pretreatment): ≤ 15%
- contribution to (inhibition of) Pro^8-OT induced membrane hyperpolarization ([8]; apamin pretreatment): ≤ 15%

Compound: Clc1ccccc1C(c1ccccc1)(c1ccccc1)n1cccn1 [TRAM-34]
- inhibition of SKA-31 hyperpolarization ([3]; 300 nM TRAM-34 pretreatment): 78%
- inhibition of AVP induced hyperpolarization [3]: 25%
- inhibition of Leu^8-OT induced hyperpolarization [3]: 38%
- inhibition of Pro^8-OT induced hyperpolarization [3]: 37%
- effect on hyperpolarizing response to KCa3.1 channel opener SKA31 [4]: inhibited
- inhibition of AVP induced hyperpolarization [5]: 33%
- inhibition of SKA-31 hyperpolarization ([6]; 300 nM TRAM-34 pretreatment): 92%
- inhibition of AVP induced hyperpolarization [7]: 61%
- effect on hyperpolarizing response to KCa3.1 channel opener SKA31 [8]: inhibited

Compound: NC(=O)CC[C@@H]1NC(=O)[C@H](Cc2ccccc2)NC(=O)[C@H](Cc2ccc(O)cc2)NC(=O)[C@@H](N)CSSC[C@@H](C(=O)N2CCC[C@H]2C(=O)N[C@@H](CCCN=C(N)N)C(=O)NCC(N)=O)NC(=O)[C@H](CC(N)=O)NC1=O [AVP, arginine vasopressin]
- EC50 [9]: 49.8 nM

Compound: Pertussis toxin
- effect on AVP induced hyperpolarization (Gi/o; any of the four cell lines (mOTR, tOTR, qOTR, hOTR)): did not inhibit
- effect on Leu^8-OT induced hyperpolarization (Gi/o; tOT or qOT receptor cell lines): did not inhibit
- effect on Pro^8-OT induced hyperpolarization (Gi/o; tOT or qOT receptor cell lines): did not inhibit
- effect on DynorphinA1-13-NH2 hyperpolarizing response [10]: abolished
